For 26 compounds, IC50, NA and ED50 results are on record in ChEMBL document CHEMBL1135744, “Design, synthesis, and structure-activity relationship of 6-alkynylpyrimidines as potent adenosine kinase inhibitors” (J Med Chem, 2002).

pIC50: −log10 of the molar value. The source made the active and inactive calls. The calls are words filed in the database; no cut-off is given here.

As usually defined, the pIC50 is the IC50 on a negative log10 scale, so that one unit is a factor of ten. A higher pIC50 goes with a small IC50. The term ED50 denotes the midpoint of the dose-response relation. Lower therefore signals an effect at a small dose.

One experiment has as its target Adenosine kinase (Rattus norvegicus, UniProt Q64640). Put plainly: Evaluated in vitro for inhibitory activity against Adenosine kinase (AK). In outline:
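Rat brain cytosol was the adenosine kinase source. The mix held 64 mM Tris-HCl pH 7.5, 0.2 mM MgCl2, 1 mM ATP and 0.2 μM [U-14C]ADO or [2-3H]ADO, incubated 15 min at 23 °C. Aliquots were spotted onto DE-81 anion-exchange disks, washed in 2 mM ammonium formate, rinsed and dried. Bound radioactivity was counted by scintillation.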

Experiment [1] concerns IMR-32. Put plainly: Evaluated in vitro for the inhibition of Adenosine (ADO) phosphorylation in intact cells. As to conditions: Homo sapiens. The experiment is classed as functional, cell-based. In outline: (§1)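 IMR-32 human neuroblastoma cells were preincubated 10 min with compound (10^-11 to 10^-4 M), then given [U-14C]ADO (added as a 2 μM solution) for 20 min. Buffer was aspirated and cells were snap-frozen in liquid nitrogen, then thawed 20 min at room temperature. Supernatant was spotted on DE-81 disks, washed and counted by scintillation.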

Experiment [2] concerns IMR-32. Description: Evaluated in vitro for the inhibition of Adenosine (ADO) phosphorylation in intact IMR-32 human neuroblastoma cells. The experiment is classed as functional, cell-based. In outline:
as §1

The subject of experiment [3] is Rattus norvegicus. Put plainly: Nociceptive paw flinching in rats assessed 30 min following an intraplantar injection of 5% formalin into the right hind paw.; NA=not active uM/Kg. In kind it is functional, organism-based. In outline: (§2)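 Rats received an intraplantar injection of 5% formalin (50 μL) into the right hindpaw, and nociceptive flinching was scored 30 min afterward. Data are mean ± SEM, n = 6-8 per dose group.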

Experiment [4] is filed under the species Rattus norvegicus. Put plainly: Nociceptive paw flinching in rats assessed 30 min following an intraplantar injection of 5% formalin into the right hind paw. In kind it is functional. As to conditions: 0.5 h. In short, it runs like this:
as §2

The species named for experiment [5] is Rattus norvegicus. Put plainly: Antihyperalgesic effect in the carrageenan induced thermal hyperalgesia model. In kind it is functional.
Experiment [6] relates to Rattus norvegicus. Put plainly: Antihyperalgesic effect in the carrageenan induced thermal hyperalgesia model uM/Kg. In kind it is functional, organism-based.
Experiment [7] concerns Rattus norvegicus. Description: Nociceptive paw flinching in rats assessed 30 min following an intraplantar injection of 5% formalin into the right hind paw; NA=not active uM/Kg. In kind it is functional, organism-based. In outline:
as §2

Sequence of Adenosine kinase (Q64640 whole entry): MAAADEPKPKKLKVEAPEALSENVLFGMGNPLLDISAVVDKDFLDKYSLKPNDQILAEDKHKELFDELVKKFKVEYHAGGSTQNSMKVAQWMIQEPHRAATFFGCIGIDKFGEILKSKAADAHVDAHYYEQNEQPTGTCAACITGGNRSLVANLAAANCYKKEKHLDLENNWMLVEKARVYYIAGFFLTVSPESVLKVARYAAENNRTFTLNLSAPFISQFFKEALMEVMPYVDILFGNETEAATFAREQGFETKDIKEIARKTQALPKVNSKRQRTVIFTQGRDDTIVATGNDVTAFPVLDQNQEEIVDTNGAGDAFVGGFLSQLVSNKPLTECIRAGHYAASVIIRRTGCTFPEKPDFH

As for `CN(Cc1ccc(Cl)c(Cl)c1)c1c(N)ncnc1C#Cc1ccc(N2CCOCC2)nc1`, the figures for the pIC50 against Adenosine kinase and with IMR-32 [1] were 6.70 and 6.46, respectively.
Consider `Nc1ncnc(C#Cc2ccc(N3CCOCC3)nc2)c1CCCc1cccnc1`, for which the pIC50 is 8.40 against Adenosine kinase and 7.03 with IMR-32 [2]. The NA entry in the experiment with Rattus norvegicus [3] was “inactive”.
On to `CN(Cc1ccc2ccccc2c1)c1c(N)ncnc1C#Cc1ccc(N2CCOCC2)nc1`, for which the pIC50 at Adenosine kinase is 6.61; in the experiment on IMR-32 [2], 6.41.
The matching figures for `Nc1ncnc(C#Cc2ccc(N3CCOCC3)nc2)c1Cc1cccc(Br)c1`: 7.66 and 6.00.
The like results for `CN(c1cccc(Br)c1)c1c(N)ncnc1C#Cc1ccc(N2CCOCC2)nc1` were, in that order, 7.55 and 6.55.
As to `CN(Cc1ccc(Br)cc1)c1c(N)ncnc1C#Cc1ccc(N2CCOCC2)nc1`, the pIC50 against Adenosine kinase was 7.05; in the experiment with IMR-32 [1] it was 6.29.
The like results for `Nc1ncnc(C#Cc2ccc(N3CCOCC3)nc2)c1CCCCc1ccccc1` were, in that order, 7.35 and less than 6.00.
The like results for `CN(Cc1ccc(Cl)cc1)c1c(N)ncnc1C#Cc1ccc(N2CCOCC2)nc1` were, in that order, 6.97 and 6.44.
For the compound `Nc1ncnc(C#Cc2ccc(N3CCOCC3)nc2)c1CN1CCc2ccccc2C1`, the pIC50 at Adenosine kinase was 7.40; in the experiment on IMR-32 [2] it was 6.00.
For `Nc1ncnc(C#Cc2ccc(N3CCOCC3)nc2)c1CCc1ccccc1`, the pIC50 against Adenosine kinase was 8.35; in the experiment on IMR-32 [1], 6.66.
Take `CN(Cc1ccccc1Cl)c1c(N)ncnc1C#Cc1ccc(N2CCOCC2)nc1`: the values for the pIC50 against Adenosine kinase and in the experiment on IMR-32 [2] were 7.82 and 7.00, respectively. In addition, the median effective dose (ED50) in the experiment listed under Rattus norvegicus [4] is 10 µmol/kg; in the experiment filed under Rattus norvegicus [5], 3 µmol/kg.
For `CN(Cc1ccccc1)c1c(N)ncnc1C#Cc1ccc(N2CCOCC2)nc1`, the values for the pIC50 on Adenosine kinase and in the experiment with IMR-32 [2] were 7.52 and 6.91, respectively. Further, the ED50 in the experiment listed under Rattus norvegicus [4] and in the experiment listed under Rattus norvegicus [5] was 10 µmol/kg each time.
As for `Nc1ncnc(C#Cc2ccc(N3CCOCC3)nc2)c1CCCc1ccccc1`, the figures for the pIC50 on Adenosine kinase and with IMR-32 [2] were 8.60 and 7.15, respectively. The ED50 in the experiment filed under Rattus norvegicus [4] is 8 µmol/kg; in the experiment filed under Rattus norvegicus [5] it was more than 30 µmol/kg.
`COc1ccc(CCCc2c(N)ncnc2C#Cc2ccc(N3CCOCC3)nc2)cc1`: the results for the negative-log IC50 (pIC50) against Adenosine kinase and with IMR-32 [2] were 8.46 and 6.70, respectively. The ED50 in the experiment listed under Rattus norvegicus [4] is 20 µmol/kg; in the experiment listed under Rattus norvegicus [5], more than 30 µmol/kg.
Take `CN(Cc1cccc(Br)c1)c1c(N)ncnc1C#Cc1ccc(N2CCOCC2)nc1`: the pIC50 was 8.30 against Adenosine kinase and 6.14 in the experiment on IMR-32 [1].
`Cc1ccccc1CN(C)c1c(N)ncnc1C#Cc1ccc(N2CCOCC2)nc1`: the values for the pIC50 against Adenosine kinase and with IMR-32 [2] were 8.22 and 7.03, respectively. Also, the NA result with Rattus norvegicus [6] and in the experiment on Rattus norvegicus [7] was “inactive” each time.
Consider `Nc1ncnc(C#Cc2ccc(N3CCOCC3)nc2)c1Cc1ccccc1`, for which the values for the pIC50 against Adenosine kinase and in the experiment with IMR-32 [2] were 7.40 and 6.15, respectively. In addition, in the experiment filed under Rattus norvegicus [4], the ED50 stood at 30 µmol/kg.
As to `Nc1ncnc(C#Cc2ccc(N3CCOCC3)nc2)c1CCCc1ccccc1Cl`, the figures for the pIC50 on Adenosine kinase and in the experiment with IMR-32 [1] were 8.60 and 6.73, respectively.
For `CN(Cc1ccccc1)Cc1c(N)ncnc1C#Cc1ccc(N2CCOCC2)nc1`, the pIC50 against Adenosine kinase is 8.70; in the experiment on IMR-32 [2], 6.93. The compound also had an ED50 in the experiment listed under Rattus norvegicus [5] of 5 µmol/kg. Further, the NA entry in the experiment on Rattus norvegicus [3] was “inactive”.
For the compound `Nc1ncnc(C#Cc2ccc(N3CCOCC3)nc2)c1CCCc1ccc(Br)cc1`, the pIC50 on Adenosine kinase was 8.70; in the experiment on IMR-32 [1], 6.25.
As to `CN(Cc1ccccc1Cl)Cc1c(N)ncnc1C#Cc1ccc(N2CCOCC2)nc1`, the pIC50 against Adenosine kinase was 8.30; with IMR-32 [2] it was 6.84. Besides, the ED50 in the experiment listed under Rattus norvegicus [4] was 30 µmol/kg; in the experiment filed under Rattus norvegicus [5] it was more than 30 µmol/kg.
With `Nc1cc(C#Cc2ccc(N3CCOCC3)nc2)ncn1`, the pIC50 is 6.92 against Adenosine kinase and less than 6.00 in the experiment on IMR-32 [2].
Take `Nc1ncnc(C#Cc2ccc(N3CCOCC3)nc2)c1CCCc1cccc(Br)c1`: the pIC50 at Adenosine kinase is 8.46; in the experiment on IMR-32 [1], 6.24.
For the compound `CN(Cc1cccc(Cl)c1)c1c(N)ncnc1C#Cc1ccc(N2CCOCC2)nc1`, the pIC50 against Adenosine kinase was 7.66; with IMR-32 [1], 6.65. Also, the NA result with Rattus norvegicus [6] and in the experiment with Rattus norvegicus [3] was “inactive” throughout.
With `Nc1ncnc(C#Cc2ccc(N3CCOCC3)nc2)c1CCCc1ccncc1`, the pIC50 on Adenosine kinase is 8.40; in the experiment on IMR-32 [2], 7.34. For the same compound, in the experiment filed under Rattus norvegicus [5], the 50% effect level (ED50) was put at a dose of 46 µmol/kg. The NA entry with Rattus norvegicus [3] was “inactive”.
Regarding `CN(Cc1ccccc1C(F)(F)F)c1c(N)ncnc1C#Cc1ccc(N2CCOCC2)nc1`, the pIC50 against Adenosine kinase is 7.40; in the experiment with IMR-32 [1] it was 6.56.
